Converted amounts (≈) assume the structure as drawn.
How the values were obtained:
Autotaxin [1] = molecular target: T1, Autotaxin (Homo sapiens, UniProt Q13822); assay: Inhibition of ATX (unknown origin) assessed as decrease in choline release
[2] = Permeability assessed as drug absorption at 50 ug/ml after 5 hrs by PAMPA; settings: at 50 µg/mL
[3] = Intrinsic clearance in Sprague-Dawley rat liver microsomes at 1 uM by HPLC analysis; assay type: ADME, microsome; settings: read-out: CLH
[4] = molecular target: T2, Voltage-gated inwardly rectifying potassium channel KCNH2 (Homo sapiens, UniProt Q12809); assay: Inhibition of human ERG expressed in CHO-K1 cells at -90 mV holding potential by Qpatch clamp assay
[5] = Fraction unbound in human plasma at 5 uM after 2 to 6 hrs by rapid equilibrium dialysis method; assay type: ADME, cell-free
[6] = Half life in Sprague-Dawley rat at 1 mg/kg, iv; assay type: ADME, organism-based; settings: in vivo
[7] = Clearance in Sprague-Dawley rat at 1 mg/kg, iv; assay type: ADME, organism-based; settings: in vivo
[8] = Volume of distribution at steady state in Sprague-Dawley rat at 1 mg/kg, iv; assay type: ADME, organism-based; settings: in vivo, read-out: Vdss
Rattus norvegicus [9] = assay: AUC (0 to infinity) in Sprague-Dawley rat at 10 mg/kg, po; assay type: ADME, organism-based; design: dose 10 mg/kg, time infinity, route oral; settings: in vivo
[10] = Cmax in Sprague-Dawley rat at 10 mg/kg, po; assay type: ADME, organism-based; design: dose 10 mg/kg, route oral; settings: in vivo
[11] = Tmax in Sprague-Dawley rat at 10 mg/kg, po; assay type: ADME, organism-based; settings: in vivo
[12] = Oral bioavailability in Sprague-Dawley rat at 10 mg/kg; assay type: ADME, organism-based; settings: in vivo
Autotaxin [13] = molecular target: T1, Autotaxin; assay: Inhibition of ATX in human serum assessed as reduction in LPA 18:1 levels after 3 hrs by LC-MS/MS analysis
In short: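 Human serum was cleared of coagulated blood by centrifugation (2100g, 10 min, room temperature) and stored at −80 °C. It was incubated with compound (0.5 nM–10 μM) with shaking at 37 °C for 3 h. LPA was extracted into methanol with 30 mM citric acid and LPA 17:0 internal standard (0.5 µM), then quantified by LC-MS/MS (negative-ion MRM). IC50 was obtained by non-linear regression.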

Rattus norvegicus [14] = assay: In vivo inhibition of ATX in Sprague-Dawley rat assessed as reduction in LPA 16:0 levels in serum at 0.3 mg/kg, po measured over 24 hrs by LCMS analysis relative to control; assay type: functional
In short: (§1)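 Male Sprague-Dawley rats (n = 6 per group) were given compound or vehicle (0.5% methyl cellulose:0.5% Tween80) orally at 5 ml/kg. Tail-vein blood was taken at various times without anticoagulant, held 30 min at room temperature, and spun at 700g for 10 min. Serum was stored at −80 °C. LPA isoforms were measured by LC-MS/MS, and PK/PD was assessed with a link model.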

Rattus norvegicus [15] = assay: In vivo inhibition of ATX in Sprague-Dawley rat assessed as reduction in LPA 18:0 levels in serum at 0.3 mg/kg, po measured over 24 hrs by LCMS analysis relative to control; assay type: functional; in short: as §1
Rattus norvegicus [16] = assay: In vivo inhibition of ATX in Sprague-Dawley rat assessed as reduction in LPA 18:1 levels in serum at 0.3 mg/kg, po measured over 24 hrs by LCMS analysis relative to control; assay type: functional; in short: as §1
Rattus norvegicus [17] = assay: In vivo inhibition of ATX in Sprague-Dawley rat assessed as reduction in LPA 24:4 levels in serum at 0.3 mg/kg, po measured over 24 hrs by LCMS analysis relative to control; assay type: functional; settings: in the assay text read “LPA 20:4” for “LPA 24:4”; in short: as §1
Rattus norvegicus [18] = assay: In vivo inhibition of ATX in po dosed Sprague-Dawley rat assessed as reduction in LPA 16:0 levels in serum measured over 24 hrs by LCMS analysis; assay type: functional, organism-based; in short: as §1
Rattus norvegicus [19] = assay: In vivo inhibition of ATX in po dosed Sprague-Dawley rat assessed as reduction in LPA 18:0 levels in serum measured over 24 hrs by LCMS analysis; assay type: functional, organism-based; in short: as §1
Rattus norvegicus [20] = assay: In vivo inhibition of ATX in po dosed Sprague-Dawley rat assessed as reduction in LPA 18:1 levels in serum measured over 24 hrs by LCMS analysis; assay type: functional, organism-based; in short: as §1
Rattus norvegicus [21] = assay: In vivo inhibition of ATX in po dosed Sprague-Dawley rat assessed as reduction in LPA 24:4 levels in serum measured over 24 hrs by LCMS analysis; assay type: functional, organism-based; settings: in the assay text read “LPA 20:4” for “LPA 24:4”; in short: as §1
[22] = Fraction unbound in rat plasma at 5 uM after 2 to 6 hrs by rapid equilibrium dialysis method; assay type: ADME, cell-free
[23] = Intrinsic clearance in human liver microsomes at 1 uM by HPLC analysis; assay type: ADME, microsome; settings: read-out: CLH
[24] = Thermodynamic solubility in FeSSIF; assay type: physicochemical; settings: read-out: Therm_solubility
[25] = Equilibrium solubility of compound at pH 6.8 by high-throughput screening method; settings: buffer
[26] = Oral bioavailability in Lewis rat at 1 to 100 mg/kg dosed via gavage after 1.25 to 24 hrs; assay type: ADME, organism-based; settings: in vivo
[27] = molecular target: T2, Voltage-gated inwardly rectifying potassium channel KCNH2; assay: Displacement of [3H]dofetilide from human ERG expressed in HEK293 cells after 45 mins by scintillation counting method

T2 sequence (Q12809 whole entry): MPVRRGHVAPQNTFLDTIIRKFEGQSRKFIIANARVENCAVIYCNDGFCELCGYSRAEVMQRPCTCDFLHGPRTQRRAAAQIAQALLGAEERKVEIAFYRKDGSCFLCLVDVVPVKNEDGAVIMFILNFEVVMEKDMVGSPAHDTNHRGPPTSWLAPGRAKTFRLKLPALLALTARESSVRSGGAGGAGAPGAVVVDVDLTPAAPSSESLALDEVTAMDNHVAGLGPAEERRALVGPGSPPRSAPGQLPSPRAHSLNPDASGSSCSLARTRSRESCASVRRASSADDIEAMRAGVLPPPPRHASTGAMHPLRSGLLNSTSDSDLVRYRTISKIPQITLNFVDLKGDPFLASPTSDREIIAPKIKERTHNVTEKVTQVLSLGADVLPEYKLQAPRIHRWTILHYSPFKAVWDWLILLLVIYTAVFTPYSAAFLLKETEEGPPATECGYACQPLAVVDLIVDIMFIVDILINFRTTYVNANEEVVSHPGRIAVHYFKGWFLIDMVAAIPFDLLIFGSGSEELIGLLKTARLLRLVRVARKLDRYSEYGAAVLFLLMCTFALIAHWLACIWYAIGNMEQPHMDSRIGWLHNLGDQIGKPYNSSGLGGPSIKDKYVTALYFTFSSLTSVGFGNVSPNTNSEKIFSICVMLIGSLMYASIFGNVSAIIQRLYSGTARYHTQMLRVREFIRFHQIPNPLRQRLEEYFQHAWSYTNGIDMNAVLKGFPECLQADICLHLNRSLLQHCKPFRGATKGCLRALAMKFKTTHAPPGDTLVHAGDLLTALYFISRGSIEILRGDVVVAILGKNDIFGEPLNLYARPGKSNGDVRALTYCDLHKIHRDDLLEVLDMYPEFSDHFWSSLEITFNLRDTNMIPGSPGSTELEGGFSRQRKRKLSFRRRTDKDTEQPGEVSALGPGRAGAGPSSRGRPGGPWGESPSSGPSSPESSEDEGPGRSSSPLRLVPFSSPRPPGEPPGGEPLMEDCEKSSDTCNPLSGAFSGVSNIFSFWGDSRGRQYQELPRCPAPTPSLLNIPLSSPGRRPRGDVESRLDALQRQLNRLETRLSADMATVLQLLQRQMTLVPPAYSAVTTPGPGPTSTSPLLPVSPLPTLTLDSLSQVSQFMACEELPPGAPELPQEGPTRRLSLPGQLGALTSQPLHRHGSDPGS

Compound O=C(CCCc1c[nH]nn1)NC1CCN(C(=O)OCc2ccc(C(F)(F)F)cc2)CC1 has an IC50 (Autotaxin [1]) of 39 nM and a Drug absorption [2] of 35%.

In the case of CN(CCC1CCN(C(=O)OCc2cc(Cl)cc(Cl)c2)CC1)C(=O)c1c[nH]nn1, the IC50 (Autotaxin [1]) is reported as 150 nM, the Drug absorption [2] is reported as 97% and the microsomal CLint at 1 µM [3] is reported as 51 µL/min/mg. For the same compound, the IC50 [4] was 8600 nM.

For O=C(CCCc1c[nH]nn1)NC1CCN(C(=O)OCc2cc(Cl)cc(Cl)c2)CC1, the IC50 (Autotaxin [1]) was 3.1 nM, the Drug absorption [2] was 43% and the microsomal CLint at 1 µM [3] was 104 µL/min/mg. The fraction unbound at 5 µM [5] was 0.026, the IC50 [4] was 20900 nM and the half-life [6] was 5.3 h. The clearance [7] was 16 mL/min/kg, the Vd [8] was 2.5 L/kg and the AUC (Rattus norvegicus [9]) was 17 µM·h. For the same compound, the Cmax [10] was 2.85 µM, the Tmax [11] was 1.3 h and the bioavailability [12] was 68%. For the same compound, the IC50 (Autotaxin [13]) was 9 nM, the inhibition in vivo at 0.3 mg/kg (Rattus norvegicus [14]) was 70 to 80% and the inhibition in vivo at 0.3 mg/kg (Rattus norvegicus [15]) was 70 to 80%. The inhibition in vivo at 0.3 mg/kg (Rattus norvegicus [16]) was 70 to 80%, the inhibition in vivo at 0.3 mg/kg (Rattus norvegicus [17]) was 70 to 80% and the IC50 (Rattus norvegicus [18]) was 20 nM. For the same compound, the IC50 (Rattus norvegicus [19]) was 20 nM, the IC50 (Rattus norvegicus [20]) was 20 nM and the IC50 (Rattus norvegicus [21]) was 20 nM. For the same compound, the fraction unbound at 5 µM [22] was 0.04, the microsomal CLint at 1 µM [23] was 59 µL/min/mg and the solubility thermodynamic [24] was 126 µg/mL (≈ 286 µM).

Cn1cc(CCCC(=O)NC2CCN(C(=O)OCc3cc(Cl)cc(Cl)c3)CC2)nn1 showed an IC50 (Autotaxin [1]) of 1370 nM.

In the case of O=C(OCc1cc(Cl)cc(Cl)c1)N1CCC(N2CCN(C(=O)c3ccc4[nH]c(=O)oc4c3)CC2)C1 (racemic), the IC50 (Autotaxin [1]) is reported as 18 nM.

In the case of CN(C(=O)CCCc1c[nH]nn1)C1CCN(C(=O)OCc2cc(Cl)cc(Cl)c2)CC1, the Drug absorption [2] is reported as 89%.

O=C(OCc1cc(Cl)cc(Cl)c1)N1CC(N2CCN(C(=O)c3ccc4[nH]c(=O)oc4c3)CC2)C1 showed an IC50 (Autotaxin [1]) of 3.9 nM.

For O=C(NCC1(O)CCN(C(=O)OCc2cc(Cl)cc(Cl)c2)CC1)c1ccc2[nH]c(=O)oc2c1, the IC50 (Autotaxin [1]) was 8 nM.

In the case of N#Cc1cc(Cl)cc(COC(=O)N2CCC(NC(=O)CCCc3c[nH]nn3)CC2)c1, the IC50 (Autotaxin [1]) is reported as 7.7 nM and the Drug absorption [2] is reported as 21%.

Work on O=C(CCN1CCN(C(=O)OCc2ccccc2)CC1)c1ccc2[nH]c(=O)oc2c1 yielded an IC50 (Autotaxin [1]) of 130 nM.

O=C(NCCC1CN(C(=O)OCc2cc(Cl)cc(Cl)c2)CCO1)c1ccc2[nH]c(=O)oc2c1 (racemic) gave an IC50 (Autotaxin [1]) of 10 nM.

Work on CN(CCC1CCN(C(=O)OCc2cc(Cl)cc(Cl)c2)CC1)C(=O)c1c[nH]c(=O)o1 yielded a microsomal CLint at 1 µM [3] of 235 µL/min/mg, a fraction unbound at 5 µM [5] of 0.005 and a half-life [6] of 4.8 h. For the same compound, the clearance [7] was 12 mL/min/kg, the Vd [8] was 2.2 L/kg and the AUC (Rattus norvegicus [9]) was 25 µM·h. It also gave a Cmax [10] of 3.4 µM, a Tmax [11] of 2.5 h and a bioavailability [12] of 80%.

O=C(NCCN1CCN(C(=O)OCc2cc(Cl)cc(Cl)c2)CC1)c1c[nH]c(=O)o1 showed a solubility thermodynamic [25] of 60 µg/mL (≈ 135 µM), an IC50 (Autotaxin [1]) of 370 nM and a Drug absorption [2] of 35%.

Compound O=C(NCCC1CCN(C(=O)OCc2cc(Cl)cc(Cl)c2)CC1)c1c[nH]c(=O)o1 has a solubility thermodynamic [25] of 80 µg/mL (≈ 181 µM), an IC50 (Autotaxin [1]) of 86 nM and a Drug absorption [2] of 68%.

For O=C(CCN1CCN(C(=O)OCC2CCCCC2)CC1)c1ccc2[nH]c(=O)oc2c1, the IC50 (Autotaxin [1]) was 240 nM.

With O=C(CCc1c[nH]nn1)NC1CCN(C(=O)OCc2cc(Cl)cc(Cl)c2)CC1 the microsomal CLint at 1 µM [3] was 75 µL/min/mg.

With O=C(CCCc1c[nH]nn1)NC1CCN(C(=O)OCc2cc(F)cc(Cl)c2)CC1 the Drug absorption [2] was 35%.

O=C(CCN1CCN(C(=O)OCc2cc(Cl)cc(Cl)c2)CC1)c1ccc2[nH]c(=O)oc2c1 showed a bioavailability [26] of 43 to 83%, a solubility thermodynamic [25] of 10 to 11 µg/mL (≈ 20.9 to 23 µM) and an IC50 [27] of 2700 nM. For the same compound, the Drug absorption [2] was 81%.

Work on O=C(CCN1CCN(C(=O)OCC2CCCC2)CC1)c1ccc2[nH]c(=O)oc2c1 yielded an IC50 (Autotaxin [1]) of 170 nM.

For O=C(CCCc1c[nH]nn1)NC1CCN(C(=O)OCc2ccc(Cl)cc2Cl)CC1, the Drug absorption [2] was 43%.
